ChEMBL document CHEMBL3797138, “Discovery of a Selective and Potent Inhibitor of Mitogen-Activated Protein Kinase-Interacting Kinases 1 and 2 (MNK1/2) Utilizing Structure-Based Drug Design” (J Med Chem, 2016)
In brackets after ≈: the same amount, converted by molar mass.

What was measured:
[1] = target: MAP kinase-interacting serine/threonine-protein kinase 1 (Homo sapiens, UniProt Q9BUB5); test: Inhibition of ERK2-activated full length wild type MNK1a (unknown origin) using biotin-SGSGKRREILSRRPSYR-NH2 as substrate after 2 hrs by HTRF assay
MAP kinase-interacting serine/threonine-protein kinase 1, sequence (Q9BUB5 whole entry): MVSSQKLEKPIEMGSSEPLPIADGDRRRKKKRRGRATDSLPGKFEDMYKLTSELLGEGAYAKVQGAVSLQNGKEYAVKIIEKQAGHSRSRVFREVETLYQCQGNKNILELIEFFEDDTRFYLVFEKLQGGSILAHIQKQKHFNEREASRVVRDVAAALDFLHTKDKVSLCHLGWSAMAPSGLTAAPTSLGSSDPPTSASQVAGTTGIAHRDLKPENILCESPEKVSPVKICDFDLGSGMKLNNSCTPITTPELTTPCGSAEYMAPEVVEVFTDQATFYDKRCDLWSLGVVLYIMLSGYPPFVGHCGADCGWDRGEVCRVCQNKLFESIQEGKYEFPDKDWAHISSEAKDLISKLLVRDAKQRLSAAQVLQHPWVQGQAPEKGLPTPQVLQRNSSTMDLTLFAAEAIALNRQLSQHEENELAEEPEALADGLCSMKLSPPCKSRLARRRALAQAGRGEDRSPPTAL
How it was run: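 In-house full-length MNK1a (0.5 nM final) activated by full-length ERK2 (0.5 nM final). Biotin-crebtide 200 nM and ATP 200 µM. Buffer: 50 mM Hepes pH 7.5, 5 mM MgCl2, 0.05% BSA, 0.01% Tween-20, 1 mM DTT, 2.5% DMSO. Reaction run 2 h, then stopped with EDTA/KF buffer holding Eu-anti-phospho-creb (0.23 nM) and streptavidin-XL665 (50 nM). Read by HTRF after overnight development in the dark.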

[2] = target: Cyclin-dependent kinase 2 (Homo sapiens, UniProt P24941); test: Inhibition of CDK2 (unknown origin)
[3] = Solubility of the compound at pH 7.4 by high throughput assay; details: buffer
[4] = Lipophilicity, log D of the compound at pH 7.4; details: buffer
[5] = target: Cyclin-dependent kinase 1 (Homo sapiens, UniProt P06493); test: Inhibition of CDK1 (unknown origin)
Cyclin-dependent kinase 1, sequence (P06493 whole entry): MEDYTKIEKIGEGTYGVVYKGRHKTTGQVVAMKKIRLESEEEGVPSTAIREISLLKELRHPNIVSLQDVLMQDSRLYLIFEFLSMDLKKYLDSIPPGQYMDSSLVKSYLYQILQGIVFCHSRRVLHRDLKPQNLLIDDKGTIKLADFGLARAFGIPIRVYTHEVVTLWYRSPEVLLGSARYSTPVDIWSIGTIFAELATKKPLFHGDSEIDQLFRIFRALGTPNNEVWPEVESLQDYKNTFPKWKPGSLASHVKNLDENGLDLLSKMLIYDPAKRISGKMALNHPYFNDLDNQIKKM

[6] = target: MAP kinase-interacting serine/threonine-protein kinase 2 (Homo sapiens, UniProt Q9HBH9); test: Inhibition of N-terminal 6His-tagged recombinant human full length wild type MNK2b using biotin-SGSGKRREILSRRPSYR-NH2 as substrate after 1 hr by HTRF assay
MAP kinase-interacting serine/threonine-protein kinase 2, sequence (Q9HBH9 whole entry): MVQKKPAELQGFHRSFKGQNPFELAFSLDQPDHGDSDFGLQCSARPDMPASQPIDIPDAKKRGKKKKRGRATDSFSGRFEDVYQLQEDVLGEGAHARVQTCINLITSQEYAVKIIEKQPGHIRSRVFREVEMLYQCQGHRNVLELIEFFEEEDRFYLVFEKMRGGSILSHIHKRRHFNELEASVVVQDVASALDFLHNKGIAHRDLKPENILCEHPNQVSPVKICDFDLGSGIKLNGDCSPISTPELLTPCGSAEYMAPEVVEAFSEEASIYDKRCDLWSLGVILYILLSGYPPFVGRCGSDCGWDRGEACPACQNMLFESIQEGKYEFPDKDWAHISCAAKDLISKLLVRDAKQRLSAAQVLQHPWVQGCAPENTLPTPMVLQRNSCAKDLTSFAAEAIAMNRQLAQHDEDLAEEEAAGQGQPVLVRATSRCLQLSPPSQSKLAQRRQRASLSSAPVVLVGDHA
How it was run: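 Commercial full-length wild-type MNK2b at 1 nM final, with biotin-crebtide 200 nM and ATP 200 µM. Buffer: 50 mM Hepes pH 7.5, 5 mM MgCl2, 0.05% BSA, 0.01% Tween-20, 1 mM DTT, 2.5% DMSO. Stop/detection buffer: 20 mM EDTA, 0.1% BSA, 0.4 M KF, with Eu-anti-phospho-creb antibody 0.23 nM and SA-XL665 50 nM. Developed overnight in the dark at room temperature; HTRF read, excitation 320 nm, emission 665 nm.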

[7] = Apparent permeability across apical to basolateral side in human Caco2 cells; details: Caco-2
[8] = Efflux ratio of apparent permeability across basolateral to apical side over apical to basolateral side in human Caco2 cells; details: Caco-2
[9] = target: MAP kinase-interacting serine/threonine-protein kinase 1/2 (Homo sapiens, UniProt Q9HBH9+Q9BUB5); test: Inhibition of MNK1/2 in human KMS11-luc cells assessed as inhibition of EIF4E phosphorylation at S209 after 3 hrs by quantitative electrochemiluminescence assay; type: cell-based
How it was run: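 KMS11-luc cells seeded at 300,000 cells/well and exposed to compounds for 3 h at 37 °C, 5% CO2, then lysed in well with Triton-based buffer. Lysate captured overnight at 4 °C on blocked ECL plates. Detection: anti-phospho-EIF4E (S209) antibody 1:200 plus sulfo-tag goat anti-rabbit 1:400, 2 h at room temperature, electrochemiluminescence read. Phospho-EIF4E signal normalized to total YB1 for EC50.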

[10] = target: T1, Receptor-type tyrosine-protein kinase FLT3 (Homo sapiens, UniProt P36888); test: Inhibition of FLT3 (unknown origin)
T1 sequence (P36888 whole entry): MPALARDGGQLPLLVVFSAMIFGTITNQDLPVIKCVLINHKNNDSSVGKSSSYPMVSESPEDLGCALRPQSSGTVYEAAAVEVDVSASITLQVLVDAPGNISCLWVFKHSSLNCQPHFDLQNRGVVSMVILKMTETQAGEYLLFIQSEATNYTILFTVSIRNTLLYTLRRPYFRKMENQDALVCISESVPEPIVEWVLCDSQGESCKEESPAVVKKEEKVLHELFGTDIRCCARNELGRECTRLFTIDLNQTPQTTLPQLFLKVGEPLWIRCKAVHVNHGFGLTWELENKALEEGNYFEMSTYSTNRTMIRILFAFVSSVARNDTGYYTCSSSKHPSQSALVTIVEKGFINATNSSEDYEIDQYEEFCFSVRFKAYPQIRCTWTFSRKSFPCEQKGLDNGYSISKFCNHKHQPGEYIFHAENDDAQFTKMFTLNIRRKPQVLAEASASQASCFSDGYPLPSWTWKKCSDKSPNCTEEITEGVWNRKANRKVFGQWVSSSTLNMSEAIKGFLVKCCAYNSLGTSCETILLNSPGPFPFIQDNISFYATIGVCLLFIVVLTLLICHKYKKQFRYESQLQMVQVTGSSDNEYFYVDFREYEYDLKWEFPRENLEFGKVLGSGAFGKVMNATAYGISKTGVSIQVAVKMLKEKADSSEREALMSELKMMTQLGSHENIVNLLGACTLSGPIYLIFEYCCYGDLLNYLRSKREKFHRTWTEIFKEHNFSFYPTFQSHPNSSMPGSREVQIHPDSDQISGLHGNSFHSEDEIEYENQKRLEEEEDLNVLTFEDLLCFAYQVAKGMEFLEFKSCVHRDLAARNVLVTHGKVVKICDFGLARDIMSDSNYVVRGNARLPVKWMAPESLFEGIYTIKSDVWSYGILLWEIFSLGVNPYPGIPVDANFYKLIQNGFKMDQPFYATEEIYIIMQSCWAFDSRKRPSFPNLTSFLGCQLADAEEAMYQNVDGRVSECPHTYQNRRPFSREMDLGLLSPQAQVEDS

[11] = Intrinsic clearance in rat liver microsomes; type: ADME
[12] = Inhibition of CYP450 (unknown origin); type: ADME, Homo sapiens
[13] = Antiproliferative activity against luciferase expressing human KMS11 cells after 5 days by CellTiter-Glo luminescent assay; type: functional, cell-based; details: KMS-11, 120 h
How it was run: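 KMS11-luc cells seeded at 2500 cells/well; compounds added 2 h after seeding, then incubated 5 days at 37 °C, 5% CO2. CellTiter-Glo added in equal volume, shaken 2 min, kept 10 min dark at room temperature, and luminescence read. EC50 fitted from % inhibition versus concentration (µM) with a four-parameter equation.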

[14] = target: Serine/threonine-protein kinase pim-2 (Homo sapiens, UniProt Q9P1W9); test: Inhibition of PIM2 (unknown origin)
Serine/threonine-protein kinase pim-2, sequence (Q9P1W9 whole entry): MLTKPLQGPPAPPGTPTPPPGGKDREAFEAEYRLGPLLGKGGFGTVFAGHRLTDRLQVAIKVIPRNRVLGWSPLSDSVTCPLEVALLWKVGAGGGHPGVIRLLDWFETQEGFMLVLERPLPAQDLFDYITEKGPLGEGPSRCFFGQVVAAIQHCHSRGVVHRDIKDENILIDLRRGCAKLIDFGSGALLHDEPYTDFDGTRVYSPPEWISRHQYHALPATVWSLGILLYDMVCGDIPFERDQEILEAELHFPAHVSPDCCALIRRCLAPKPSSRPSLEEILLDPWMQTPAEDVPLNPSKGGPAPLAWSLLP

[15] = target: Calcium/calmodulin-dependent protein kinase type II subunit delta (Homo sapiens, UniProt Q13557); test: Inhibition of CAMK2D (unknown origin)
Calcium/calmodulin-dependent protein kinase type II subunit delta, sequence (Q13557 whole entry): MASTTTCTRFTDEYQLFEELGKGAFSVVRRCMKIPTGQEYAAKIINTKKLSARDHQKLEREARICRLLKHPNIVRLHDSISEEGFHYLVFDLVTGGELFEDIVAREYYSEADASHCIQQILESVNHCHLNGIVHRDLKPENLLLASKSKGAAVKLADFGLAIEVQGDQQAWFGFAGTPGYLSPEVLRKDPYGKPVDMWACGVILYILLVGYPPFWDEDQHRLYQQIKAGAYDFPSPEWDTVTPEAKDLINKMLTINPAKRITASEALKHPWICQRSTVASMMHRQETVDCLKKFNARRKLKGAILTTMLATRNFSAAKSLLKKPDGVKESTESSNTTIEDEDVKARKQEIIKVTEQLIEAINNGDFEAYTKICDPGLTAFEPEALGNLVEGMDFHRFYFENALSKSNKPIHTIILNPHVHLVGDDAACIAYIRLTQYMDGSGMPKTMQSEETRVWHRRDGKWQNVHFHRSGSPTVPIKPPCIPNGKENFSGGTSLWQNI

[16] = Hepatic extraction ratio in rat liver microsomes; type: ADME; details: read-out: ERH
[17] = target: Cyclin-dependent kinase 9 (Homo sapiens, UniProt P50750); test: Inhibition of CDK9 (unknown origin)
Cyclin-dependent kinase 9, sequence (P50750 whole entry): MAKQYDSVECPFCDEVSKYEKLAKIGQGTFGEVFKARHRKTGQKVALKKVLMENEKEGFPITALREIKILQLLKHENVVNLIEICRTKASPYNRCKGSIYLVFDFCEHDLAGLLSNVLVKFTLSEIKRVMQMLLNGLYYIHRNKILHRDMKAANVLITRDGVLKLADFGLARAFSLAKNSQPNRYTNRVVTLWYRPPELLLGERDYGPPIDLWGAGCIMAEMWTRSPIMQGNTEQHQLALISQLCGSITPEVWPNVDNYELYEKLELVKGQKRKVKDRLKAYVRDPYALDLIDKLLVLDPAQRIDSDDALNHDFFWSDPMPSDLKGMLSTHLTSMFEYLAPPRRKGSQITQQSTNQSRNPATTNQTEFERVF

[18] = target: Rho-associated protein kinase 2 (Homo sapiens, UniProt O75116); test: Inhibition of ROCK2 (unknown origin)
Rho-associated protein kinase 2, sequence (O75116 whole entry): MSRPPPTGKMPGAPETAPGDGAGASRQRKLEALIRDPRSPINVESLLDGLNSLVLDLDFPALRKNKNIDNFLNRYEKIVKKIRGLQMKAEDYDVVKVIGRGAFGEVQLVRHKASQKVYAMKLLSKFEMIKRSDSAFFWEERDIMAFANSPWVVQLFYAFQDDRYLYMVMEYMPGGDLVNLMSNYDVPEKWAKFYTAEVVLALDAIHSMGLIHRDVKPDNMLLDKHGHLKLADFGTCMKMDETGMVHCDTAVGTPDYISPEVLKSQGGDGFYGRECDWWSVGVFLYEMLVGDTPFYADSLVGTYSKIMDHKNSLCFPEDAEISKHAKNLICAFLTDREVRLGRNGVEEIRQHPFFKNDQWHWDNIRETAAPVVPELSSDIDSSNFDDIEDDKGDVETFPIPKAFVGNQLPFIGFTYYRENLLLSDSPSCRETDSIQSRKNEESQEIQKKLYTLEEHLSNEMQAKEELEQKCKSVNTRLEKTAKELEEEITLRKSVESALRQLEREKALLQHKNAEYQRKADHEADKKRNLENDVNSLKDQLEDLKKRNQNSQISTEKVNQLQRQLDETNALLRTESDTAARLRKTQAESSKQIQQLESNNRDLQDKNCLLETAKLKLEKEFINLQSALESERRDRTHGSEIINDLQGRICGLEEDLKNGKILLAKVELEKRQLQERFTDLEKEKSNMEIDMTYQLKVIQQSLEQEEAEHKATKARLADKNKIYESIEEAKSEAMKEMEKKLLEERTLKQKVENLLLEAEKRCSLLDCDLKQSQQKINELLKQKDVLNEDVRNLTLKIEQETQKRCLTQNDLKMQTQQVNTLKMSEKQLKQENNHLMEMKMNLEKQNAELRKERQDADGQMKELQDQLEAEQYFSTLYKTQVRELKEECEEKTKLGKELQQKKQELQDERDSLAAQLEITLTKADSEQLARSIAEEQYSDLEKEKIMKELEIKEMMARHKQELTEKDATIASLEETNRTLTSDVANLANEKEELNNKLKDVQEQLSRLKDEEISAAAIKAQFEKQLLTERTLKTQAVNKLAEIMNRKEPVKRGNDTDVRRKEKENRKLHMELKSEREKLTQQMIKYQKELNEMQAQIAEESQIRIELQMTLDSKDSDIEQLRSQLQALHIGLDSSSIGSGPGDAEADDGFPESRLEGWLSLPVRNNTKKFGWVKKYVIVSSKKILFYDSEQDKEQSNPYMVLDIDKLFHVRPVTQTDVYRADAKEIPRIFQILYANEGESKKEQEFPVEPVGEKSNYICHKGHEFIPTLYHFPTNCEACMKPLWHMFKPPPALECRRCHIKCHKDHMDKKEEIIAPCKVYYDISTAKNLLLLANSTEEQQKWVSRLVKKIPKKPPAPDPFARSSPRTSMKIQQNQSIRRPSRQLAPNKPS

| Structure (SMILES) | IC50 [1] | IC50 [2] | solubility [3] | logD [4] | IC50 [5] | IC50 [6] | Papp A→B [7] | efflux ratio [8] | EC50 [9] | IC50 [10] | CLint [11] | IC50 [12] | EC50 [13] | IC50 [14] | IC50 [15] | hepatic extraction ratio [16] | IC50 [17] | IC50 [18] |
| --- | --- | --- | --- | --- | --- | --- | --- | --- | --- | --- | --- | --- | --- | --- | --- | --- | --- | --- |
| Nc1ncccc1-c1nc2ccccc2[nH]1 | 0.7 µM | 25 µM | 300 µM (≈ 63.1 µg/mL) | 3 | 10 µM | 0.9 µM |  |  |  |  |  |  |  |  |  |  |  |  |
| CN(C)C(=O)c1cccc(-c2cnc(N)c(-c3nc4ccccc4[nH]3)c2)c1 | 0.036 µM | 5.7 µM |  | 4.2 | 1 µM | 0.034 µM |  |  |  |  |  |  |  |  |  |  |  |  |
| CN(C)C(=O)c1cccc(-c2cnc(N)c(-c3nc4cccc(N5CCNCC5)c4[nH]3)c2)c1 | 0.004 µM | 4 µM | 102 µM (≈ 45 µg/mL) | 1.8 | 1 µM | 0.002 µM | 4 ×10⁻⁶ cm/s | 3.6 | 0.13 µM |  |  |  |  |  |  |  |  |  |
| C[C@H]1CN(c2cccc3nc(-c4nc(-c5cccc(C(=O)N(C)C)c5)cnc4N)n(C)c23)CCN1 | 0.0015 µM | 3.4 µM |  |  | 1 µM | 0.0007 µM |  |  | 0.003 µM |  |  |  |  |  |  |  |  |  |
| CN(C)C(=O)c1cccc(-c2cnc(N)c(-c3nc4cccc(N5CCNCC5)c4[nH]3)n2)c1 | 0.08 µM | 11 µM | 70 µM (≈ 31 µg/mL) | 1.9 | 1.7 µM | 0.02 µM | 0.7 ×10⁻⁶ cm/s | 87 | 0.05 µM |  |  |  |  |  |  |  |  |  |
| CN(C)C(=O)c1cccc(-c2cnc(N)c(-c3nc4cccc(N5CCNCC5)c4n3C)n2)c1 | 0.002 µM | 1.4 µM | 254 µM (≈ 116 µg/mL) | 1.1 | 0.5 µM | 0.001 µM | 9 ×10⁻⁶ cm/s | 2.3 | 0.005 µM |  |  |  |  |  |  |  |  |  |
| Nc1ncc(-c2ccccc2)cc1-c1nc2ccccc2[nH]1 | 0.12 µM | 1.3 µM |  | > 4.2 | 0.16 µM | 0.72 µM |  |  |  |  |  |  |  |  |  |  |  |  |
| C[C@H]1CN(c2cccc3nc(-c4nc(-c5cc(C(=O)N(C)C)ccn5)cnc4N)n(C)c23)CCN1 | 0.003 µM | > 25 µM | 220 µM (≈ 104 µg/mL) | 1.9 | > 25 µM | 0.003 µM | 5 ×10⁻⁶ cm/s | 5 | 0.0006 µM | 0.28 µM | 32 µL/min/mg | > 40 µM | 1.7 µM | 0.73 µM | 0.69 µM | 0.54 | > 25 µM | 0.37 µM |
| CC(=O)C1=C(O)C=C2Oc3c(C(N)=O)c(O)cc(O)c3[C@]2(C)C1=O |  |  |  |  |  |  |  |  |  |  |  |  | > 10 µM |  |  |  |  |  |
